Assay outcomes as filed in PubChem BioAssay.
Rows were chosen to be rich in hits. Some 2% of all compounds tested hit in one or more screens of this group.
M5 PAM: CHRM5 positive allosteric modulation. 360,000 compounds, 0.3% hits. activation, % at 3 µM. P08912. CHO-K1 hM5, Fluo-8 calcium, ACh EC20 PAM; 0% = ACh EC20, 100% = ACh EC100;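 active = activation above the run cutoff, the mean activation of all test compounds plus 3 SD, cut at about 18% in these data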
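Assay system: CHO-K1 hM5 cells. Also added: acetylcholine at EC20 concentration, added after compound. Dosing: 3 µM, single dose. Times: compound preincubation 140 s before EC20 acetylcholine addition. Signal: Fluo-8 calcium fluorescence. Measure: % activation relative to EC20 and EC100 ACh responses. Repeats: singlicate, one well per test compound.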
CHRM5 agonist: CHRM5 agonism in calcium assay. activation, % at 3 µM. CHO-K1 hM5 cells, Fluo-8 calcium fluorescence; 0% DMSO wells, 100% maximal acetylcholine response. P08912. 360,000 compounds, 0.19% hits. AID 624037;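 active = activation above the run's mean over test compounds plus 3 SD, cut at about 23% in these data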;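 note: signal is peak over basal fluorescence ratio across the kinetic read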
CHRM1 PAM: positive allosteric modulators of human M1 muscarinic receptor; activation, % at 3 µM; CHO-K1 hM1, Fluo-8 calcium fluorescence, ACh EC20; 0% = ACh EC20, 100% = maximal ACh; AID 588819; 360,000 compounds, 0.088% hits; P11229; in the data active = activation above about 19%, passing the limit was not always enough
Target sequence (P11229 whole entry, looked up): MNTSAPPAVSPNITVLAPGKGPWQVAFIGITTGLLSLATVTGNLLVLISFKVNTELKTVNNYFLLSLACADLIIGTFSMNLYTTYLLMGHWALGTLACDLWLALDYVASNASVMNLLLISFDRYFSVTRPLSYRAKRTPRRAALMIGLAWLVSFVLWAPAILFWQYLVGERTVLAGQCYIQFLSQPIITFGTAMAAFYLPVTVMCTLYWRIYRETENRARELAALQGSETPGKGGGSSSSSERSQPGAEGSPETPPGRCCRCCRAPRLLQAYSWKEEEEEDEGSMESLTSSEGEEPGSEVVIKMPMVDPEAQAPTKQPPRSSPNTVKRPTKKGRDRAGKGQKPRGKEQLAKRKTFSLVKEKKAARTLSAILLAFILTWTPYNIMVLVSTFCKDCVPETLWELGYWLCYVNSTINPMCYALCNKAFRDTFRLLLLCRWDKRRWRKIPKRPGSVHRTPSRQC
M1 ag: human M1 muscarinic receptor agonism | P11229 | CHO-K1 hM1, Fluo-8 calcium fluorescence, agonist mode; 0% DMSO, 100% acetylcholine EC100 | activation, % at 3 µM | 360,000 compounds, 0.33% hits;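 active = activation above the run's mean compound activation plus 3 SD, cut at about 16% in these data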;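 note: peak over basal fluorescence ratio within a 140 s kinetic read after compound addition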
M1 antag: antagonists of human M1 muscarinic receptor; P11229; CHO-K1 hM1, Fluo-8 calcium fluorescence, ACh EC80 antagonist; inhibition, % at 3 µM; 360,000 compounds, 1.3% hits;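 active = percent inhibition above its own plate's cutoff, namely the mean of that plate's compound wells plus 3 SD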;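 note: peak over basal fluorescence ratio during 140 s after agonist addition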
CHRM5 antagonist: CHRM5 antagonism in calcium assay. CHO-hM5 cells, Fluo-8 calcium fluorescence, ACh EC80. inhibition, % at 3 µM. 360,000 compounds, 0.59% hits. AID 624040;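 active = inhibition above a per-plate cutoff, the mean of that plate's test compounds plus 3 SD, cut at about 27% in these data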
Each line names hits and unclear results; the compound was inactive in the other large screens.

COC(=O)C1=CN(C2CC2)C=C(C(=O)OC)C1c1ccc(C(=O)OC)cc1	M1 antag 34.2
COc1ccc([C@H]2C[C@@H](n3cc(-c4ccc(F)cc4)nn3)[C@H](O)CN2C(=O)C2CCCCC2)cc1	none
Cc1nn(CC(=O)NCc2cccc(F)c2)c(=O)c2cccn12	CHRM5 antagonist 28.7
Cc1ccc(-c2nc3c4ccccc4ccn3c2Cc2ccccc2C(F)(F)F)cc1	none (no result: CHRM1 PAM, M1 ag, M1 antag)
CN(C)CC/C=C1\c2ccccc2COc2ccccc21	CHRM5 antagonist 98 (no result: CHRM1 PAM, M1 ag, M1 antag)
O=[N+]([O-])c1ccc(N/N=C/c2c[nH]c3ccccc23)cc1	M1 antag 34.0, CHRM5 antagonist 28.0
CCN(c1ccccc1)S(=O)(=O)c1cccc(C(=O)NCC(c2cccs2)N(C)C)c1 (centres undefined)	M1 antag 52
Cc1ccc(C(=O)/C=C/Nc2cccc(O)c2)cc1	M5 PAM 35
OCC[C@@H]1C[C@H](O)[C@@H](O)[C@@]2(OCc3ccc(CO)cc32)O1	none
COc1ccc(-c2noc(CCCCC(=O)N3CCN(c4cc(C)ccc4C)CC3)n2)cc1	CHRM5 antagonist 32
CCC1CN2CCc3cc(OC)c(OC)cc3C2CC1CC1c2cc(OC)c(OC)cc2CCN1C(=O)C(Cc1c[nH]c2ccccc12)NC(=O)OC(C)(C)C (centres undefined)	CHRM5 antagonist 27
COc1ccc(OCC(=O)Nc2ccc(N3CCN(C(=O)c4ccco4)CC3)cc2)cc1	none
Cc1ccc2[nH]c3c(N4CCc5ccccc5C4)ncnc3c2c1	M1 antag 30.0
NS(=O)(=O)c1ccc(CCNC(=O)c2ccc(C#CC3(O)CCCCC3)cc2)cc1	M1 antag 38.4
Cc1sc2nc(CN(C(=O)NC3CCCCC3)C3CCCC3)[nH]c(=O)c2c1C	none
Cc1ccc(NC(=O)CN2CCN(C(=O)c3ccco3)CC2)cc1	none
CC(C)CN(CCCNC(=O)CN1C(=O)CSc2ccc(S(=O)(=O)N3CCOCC3)cc21)CC(C)C	none
Cc1nc2c(OCC(=O)c3ccc(F)cc3)cccn2c1N(C)Cc1cccs1	none
COc1cccc(CN2CCN(C(c3ccccc3)c3ccccc3)CC2)c1O	M1 antag 90.5
CCOC(=O)Cn1nc(C)n(-c2ccc(Cl)cc2)c1=O	none
CN(CCCCOc1ccc(F)cc1)Cc1ccccc1	none
COc1ccc2c(c1)C=C([C@@H]1C[C@H]3CN(c4ccccc4)C(=O)[C@]34CCCN14)CO2	M1 antag 57.6
CC(C)OC(=O)C1C2C=CC3(CN(Cc4cccs4)C(=O)C13)O2 (centres undefined)	none
CC(C)C[C@@H]1CN=C(N)N1C[C@@H]1CCCN1C[C@H](C)N1C[C@@H](Cc2ccccc2)N(CCCC2CCCC2)C1=N	M1 antag 34
Cc1cccc(C)c1NC(=O)C(c1ccnc2ccccc12)n1c(=O)c(-c2ccco2)nc2ccccc21 (centres undefined)	none (no result: CHRM1 PAM, M1 ag, M1 antag)
COc1ccc(OC)c(S(=O)(=O)Nc2ccc3c(c2)OCCO3)c1	none
COc1ccc2[nH]c3c(=O)n(N)c(=O)[nH]c3c2c1	none
CC1CCN(Cc2ccc(NC(=O)CC3Oc4ccccc4NC3=O)cc2)CC1 (centres undefined)	M1 antag 99, CHRM5 antagonist 37
Cc1ccccc1CN1C(=O)Nc2ccccc2C(=O)N1C(C)(C)C	M5 PAM 50
Cc1cc(S(=O)(=O)NCC(C)C)ccc1OCC(=O)NCc1ccccn1	none
Cc1cc(N2CCN(C)CC2)ccc1NC(=O)c1cccc(S(=O)(=O)N2CCc3ccccc3C2)c1	M1 antag 79
CCOC(=O)C1CCCN(C2CCN(Cc3nc(-c4ccccc4)no3)CC2)C1 (centres undefined)	M1 ag 42, M1 antag 42, CHRM5 antagonist 45
COc1ccc(NC(=O)c2cc(-c3cc(F)ccc3OC(C)C)n[nH]2)cc1OC	none
Cc1cccc(NC(=O)CCSc2ccccc2)c1C	none
O=C(CN1CCCCC1)Nc1ccccc1	none
CCc1ccc(CNC(=O)C2CCCN(c3nnc(C)c4c(C)n(-c5ccccc5)nc34)C2)cc1 (centres undefined)	M1 antag 49.2
COc1ccc(S(=O)(=O)N2CCC(C(=O)N[C@@H](C)C(=O)NCc3ccccn3)CC2)cc1	none
CCCCn1nnnc1C1(C)CCC(=O)N1C1CC1 (centres undefined)	none (no result: CHRM1 PAM, M1 ag, M1 antag)
CC(C)(C)OC(=O)C[C@@H]1C/C=C\C[C@H](CC(=O)NCCO)C(=O)N2CCC[C@H]2COC1=O	none
O=C1Nc2ccccc2/C1=C/C(=O)c1cccs1	M5 PAM 19
Cc1ccc(O)c(NC(=S)NC(=O)Cc2ccc(Cl)cc2)c1	CHRM5 agonist 61, M1 ag 79, M1 antag 97, CHRM5 antagonist 81
CCOc1ccc(NCc2cccn2-c2nnc(N3CCC(C(=O)NCCCN4C(C)CCCC4C)CC3)s2)cc1 (centres undefined)	M1 antag 78
O=C1N(Cc2ccccc2)c2ccc(Br)cc2[C@]12C[C@H](O)CO2	none (no result: CHRM1 PAM, M1 ag, M1 antag)
COC(=O)C[C@@H]1OC[C@H](C(C)C)N1S(=O)(=O)c1ccc(C)cc1	none (no result: CHRM1 PAM, M1 ag, M1 antag)
COc1ccccc1N(C)c1cc2c(c3c1ccn3C)C1CCC2O1 (centres undefined)	none
Cc1ccc(S(=O)(=O)NC(CC(C)C)C(=O)Oc2ccc3c4c(c(=O)oc3c2)CCC4)cc1 (centres undefined)	M1 antag 43
COc1ccccc1N1CCN(CCCCCCOc2ccc(F)cc2)CC1	CHRM5 antagonist 39
Cc1ccc(C(C)C)c(OCCCCCN2CCOCC2)c1	M1 antag 69
CCCCC[C@H](O)/C=C/C1C(=O)C=C[C@H]1C/C=C\CCCC(=O)OC (some centres undefined)	none
CCN1CCN(c2ccc(NC(=O)COc3ccc(Cl)cc3C)cc2)CC1	M1 antag 100.3, CHRM5 antagonist 41.9
CS(=O)(=O)N(CC(=O)N1CCCCCC1)c1cccc([N+](=O)[O-])c1	M5 PAM 18.4
COC(=O)[C@@]1(Sc2ccc(C)cc2)CC(=O)N(C(=O)CCc2ccccc2)[C@@H]1c1ccccc1	none (no result: CHRM1 PAM, M1 ag, M1 antag)
O=C(O)c1ccc(-c2ccc(/C=N/Nc3ccc([N+](=O)[O-])cc3)o2)cc1	CHRM5 agonist 55.5, M1 ag 18.2, CHRM5 antagonist 27.6
COc1ccc(-c2coc3c(C(=O)NCC(C)C)cccc23)c(C)c1	none
CCCN1C(=O)/C(=C/c2c(NCCCOCC)nc3c(C)cccn3c2=O)SC1=S	none
CC(C)CC1C(=O)N(Cc2cn(CC3CCCCC3)nn2)CCS(=O)(=O)N1Cc1ccc(-c2cccc(CO)c2)cc1 (centres undefined)	none
O=C(NCc1ccc2c(c1)OCO2)c1ccc2c(c1)N(Cc1c(F)cccc1Cl)C(=O)CS2	M1 antag 39.9
Cn1nc(C2CC2)cc1NC(=O)C1(C)CCN1C(=O)c1ccccc1CCc1ccccc1 (centres undefined)	none
CN(CC(=O)Nc1ccccc1Br)C(=O)c1ccccc1OCc1ccc(Cl)cc1	none
CC(Oc1ccc(Br)cc1)C(=O)Nc1ccc(S(=O)(=O)N(C)C2CCN(C)CC2)cc1 (centres undefined)	CHRM5 agonist 61.9, M1 ag 54.9, M1 antag 67.0
C#Cc1ccc([C@H]2C=C(C(=O)NCc3ccccc3)O[C@@H](OCC)[C@@H]2CCCO)cc1	M1 antag 63, CHRM5 antagonist 34
